Test system: HEK-293T
Test: Multiplex assay against HEK293T
Assay type: toxicity, cell-based
Conditions: human
Outline: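 Four dyes were applied at seeding to live cells: Hoechst33342, BioTracker Green Microtubule Cytoskeleton Dye, MitoTracker Red and Annexin V Alexa Fluor 680. Imaging after compound addition used a CQ1 microscope at 37°C and 5% CO2. CellPathfinder machine-learning gating then sorted cells into Hoechst high-intensity objects or normal cells, normal cells into healthy, pyknosed or fragmented nuclei, and pyknosed cells into mitotic or apoptotic, with tubulin, mitochondrial-mass and membrane-permeability phenotypes given as per cents of healthy-nucleus cells.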

[1] = 12 h, 1 µM, compound concentration 1 uM, replicate 1
[2] = 12 h, 1 µM, compound concentration 1 uM, replicate 2
[3] = 12 h, 10 µM, compound concentration 10 uM, replicate 1
[4] = 12 h, 10 µM, compound concentration 10 uM, replicate 2
[5] = 24 h, 1 µM, compound concentration 1 uM, replicate 1
[6] = 24 h, 1 µM, compound concentration 1 uM, replicate 2
[7] = 24 h, 10 µM, compound concentration 10 uM, replicate 1
[8] = 24 h, 10 µM, compound concentration 10 uM, replicate 2
[9] = 48 h, 1 µM, compound concentration 1 uM, replicate 1
[10] = 48 h, 1 µM, compound concentration 1 uM, replicate 2
[11] = 48 h, 10 µM, compound concentration 10 uM, replicate 1
[12] = 48 h, 10 µM, compound concentration 10 uM, replicate 2

Structure (SMILES): c1cc(OCCCN2CCCCC2)ccc1CN1CCCCC1 [JNJ-5207852]
- Population Apoptotic (%) [1]: 36%
- Population Fragmented Nuclei (%) [1]: 6%
- Population Healthy Nuclei (%) [1]: 84%
- Population Hoechst High Intensity Objects (%) [1]: 5%
- Population Membrane Permeable-Phenotype (%) [1]: 0%
- Population Mitochondria Different-Phenotype (%) [1]: 36%
- Population Mitotic Cells (%) [1]: 63%
- Population Normal (%) [1]: 94%
- Population Pyknosed Nuclei (%) [1]: 8%
- Population Tubulin-Different-Phenotype (%) [1]: 21%
- Total Cell Count [1]: 577
- Population Apoptotic (%) [2]: 47%
- Population Fragmented Nuclei (%) [2]: 10%
- Population Healthy Nuclei (%) [2]: 75%
- Population Mitochondria Different-Phenotype (%) [2]: 53%
- Population Mitotic Cells (%) [2]: 52%
- Population Pyknosed Nuclei (%) [2]: 13%
- Population Tubulin-Different-Phenotype (%) [2]: 17%
- Total Cell Count [2]: 310
- Population Apoptotic (%) [3]: 40%
- Population Fragmented Nuclei (%) [3]: 7%
- Population Healthy Nuclei (%) [3]: 75%
- Population Hoechst High Intensity Objects (%) [3]: 7%
- Population Membrane Permeable-Phenotype (%) [3]: 0%
- Population Mitochondria Different-Phenotype (%) [3]: 63%
- Population Mitotic Cells (%) [3]: 59%
- Population Normal (%) [3]: 92%
- Population Pyknosed Nuclei (%) [3]: 17%
- Population Tubulin-Different-Phenotype (%) [3]: 52%
- Total Cell Count [3]: 328
- Population Apoptotic (%) [4]: 66%
- Population Healthy Nuclei (%) [4]: 67%
- Population Hoechst High Intensity Objects (%) [4]: 11%
- Population Membrane Permeable-Phenotype (%) [4]: 1%
- Population Mitochondria Different-Phenotype (%) [4]: 69%
- Population Mitotic Cells (%) [4]: 33%
- Population Normal (%) [4]: 88%
- Population Pyknosed Nuclei (%) [4]: 24%
- Population Tubulin-Different-Phenotype (%) [4]: 41%
- Total Cell Count [4]: 259
- Population Apoptotic (%) [5]: 25%
- Population Fragmented Nuclei (%) [5]: 6%
- Population Healthy Nuclei (%) [5]: 82%
- Population Hoechst High Intensity Objects (%) [5]: 5%
- Population Membrane Permeable-Phenotype (%) [5]: 1%
- Population Mitochondria Different-Phenotype (%) [5]: 20%
- Population Mitotic Cells (%) [5]: 74%
- Population Normal (%) [5]: 94%
- Population Pyknosed Nuclei (%) [5]: 11%
- Population Tubulin-Different-Phenotype (%) [5]: 15%
- Total Cell Count [5]: 710
- Population Apoptotic (%) [6]: 41%
- Population Fragmented Nuclei (%) [6]: 11%
- Population Healthy Nuclei (%) [6]: 79%
- Population Hoechst High Intensity Objects (%) [6]: 3%
- Population Membrane Permeable-Phenotype (%) [6]: 0%
- Population Mitochondria Different-Phenotype (%) [6]: 30%
- Population Mitotic Cells (%) [6]: 58%
- Population Normal (%) [6]: 96%
- Population Pyknosed Nuclei (%) [6]: 9%
- Population Tubulin-Different-Phenotype (%) [6]: 12%
- Total Cell Count [6]: 447
- Population Apoptotic (%) [7]: 47%
- Population Fragmented Nuclei (%) [7]: 9%
- Population Healthy Nuclei (%) [7]: 77%
- Population Hoechst High Intensity Objects (%) [7]: 6%
- Population Membrane Permeable-Phenotype (%) [7]: 1%
- Population Mitochondria Different-Phenotype (%) [7]: 47%
- Population Mitotic Cells (%) [7]: 52%
- Population Normal (%) [7]: 93%
- Population Pyknosed Nuclei (%) [7]: 13%
- Population Tubulin-Different-Phenotype (%) [7]: 44%
- Total Cell Count [7]: 414
- Population Apoptotic (%) [8]: 65%
- Population Fragmented Nuclei (%) [8]: 8%
- Population Healthy Nuclei (%) [8]: 79%
- Population Hoechst High Intensity Objects (%) [8]: 5%
- Population Membrane Permeable-Phenotype (%) [8]: 2%
- Population Mitochondria Different-Phenotype (%) [8]: 50%
- Population Mitotic Cells (%) [8]: 34%
- Population Normal (%) [8]: 94%
- Population Pyknosed Nuclei (%) [8]: 11%
- Population Tubulin-Different-Phenotype (%) [8]: 35%
- Total Cell Count [8]: 322
- Population Apoptotic (%) [9]: 17%
- Population Fragmented Nuclei (%) [9]: 14%
- Population Healthy Nuclei (%) [9]: 80%
- Population Hoechst High Intensity Objects (%) [9]: 2%
- Population Membrane Permeable-Phenotype (%) [9]: 1%
- Population Mitochondria Different-Phenotype (%) [9]: 12%
- Population Mitotic Cells (%) [9]: 82%
- Population Normal (%) [9]: 97%
- Population Pyknosed Nuclei (%) [9]: 5%
- Population Tubulin-Different-Phenotype (%) [9]: 11%
- Total Cell Count [9]: 1128
- Population Apoptotic (%) [10]: 23%
- Population Fragmented Nuclei (%) [10]: 11%
- Population Healthy Nuclei (%) [10]: 83%
- Population Hoechst High Intensity Objects (%) [10]: 1%
- Population Mitochondria Different-Phenotype (%) [10]: 17%
- Population Mitotic Cells (%) [10]: 76%
- Population Normal (%) [10]: 98%
- Population Pyknosed Nuclei (%) [10]: 4%
- Population Tubulin-Different-Phenotype (%) [10]: 9%
- Total Cell Count [10]: 746
- Population Apoptotic (%) [11]: 34%
- Population Fragmented Nuclei (%) [11]: 13%
- Population Healthy Nuclei (%) [11]: 77%
- Population Hoechst High Intensity Objects (%) [11]: 8%
- Population Membrane Permeable-Phenotype (%) [11]: 1%
- Population Mitochondria Different-Phenotype (%) [11]: 29%
- Population Mitotic Cells (%) [11]: 65%
- Population Normal (%) [11]: 91%
- Population Pyknosed Nuclei (%) [11]: 8%
- Population Tubulin-Different-Phenotype (%) [11]: 28%
- Total Cell Count [11]: 619
- Population Apoptotic (%) [12]: 52%
- Population Healthy Nuclei (%) [12]: 75%
- Population Hoechst High Intensity Objects (%) [12]: 9%
- Population Mitochondria Different-Phenotype (%) [12]: 38%
- Population Mitotic Cells (%) [12]: 47%
- Population Normal (%) [12]: 90%
- Population Pyknosed Nuclei (%) [12]: 10%
- Population Tubulin-Different-Phenotype (%) [12]: 30%
- Total Cell Count [12]: 424

— ChEMBL document CHEMBL5058577, “EUbOPEN Chemogenomics Library 2 (Multiplex)” (2022)
